PubChem BioAssay AID504469 (NMMLSC, 2011)
The source made the active and inactive calls.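 Rule for the calls: active = compounds whose fitted GFP dose response EC50 is at or below 33 microM; inactive = the rest.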

What was measured:
[1] = yeast TOR reporter LAP4-GFP level changes – cell-based, KU SAR set 2, flow cytometry, SAR follow-up (AID 504469); conditions: S. cerevisiae LAP4-GFP strain, flow cytometry fluorescence, 3 h
Outline: (§1)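 material = S. cerevisiae LAP4-GFP yeast strain | input = yeast cells diluted to OD600 of 0.2 | doses = test compound in multi-concentration dose-response series | read-out = EC50 of background-corrected GFP signal | timing = 3 h compound treatment, 30 °C | technique = flow cytometry of GFP, median fluorescence bead-calibrated to kMESF | medium = synthetic complete medium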

[2] = tested on: S. cerevisiae LAP4-GFP strain, flow cytometry fluorescence, 3 h; assay: as above
Outline: as §1

| SMILES | GFP fluorescence (kMESF) ([1]; at 100 µM (top of the series)) | GFP fluorescence (kMESF) ([1]; at 300 µM (top of the series)) | further results |
| --- | --- | --- | --- |
| CNc1nc(NC2CCCCC2)c([N+](=O)[O-])c(N2CCOCC2)n1 | 6.42 kMESF (inactive) |  |  |
| CNc1nc(N)c([N+](=O)[O-])c(Nc2cccc(OC)c2)n1 | 6.21 kMESF (inactive) |  |  |
| CCOC(=O)c1c(N)nc(NC)nc1Nc1cccc(F)c1 |  | 4.41 kMESF (inactive) |  |
| COc1cccc(-c2cc(Nc3cc(C)[nH]n3)nc(NCc3ccccc3)n2)c1 |  | 4.54 kMESF (inactive) |  |
| CNc1nc(N)c([N+](=O)[O-])c(Nc2cccc(Oc3ccccc3)c2)n1 | 6.57 kMESF (inactive) |  |  |
| CNc1nc(N)c([N+](=O)[O-])c(Nc2ccccc2F)n1 | 6.21 kMESF (inactive) |  |  |
| CCNc1nc(N)c([N+](=O)[O-])c(Nc2cccc(Cl)c2)n1 | 6.21 kMESF (inactive) |  |  |
| CCNc1nc(NC2CCCCC2)c([N+](=O)[O-])c(N2CCOCC2)n1 | 6.5 kMESF (inactive) |  |  |
| Cc1cc(Nc2cc(Nc3ccccc3)nc(NCc3ccccc3)n2)n[nH]1 |  | 4.28 kMESF (inactive) |  |
| CNc1nc(N)c(C(=O)c2ccc(C)c(C)c2)c(Nc2cccc(Cl)c2)n1 |  |  | EC50 [2]: 80.9 µM (inactive) |
| CNc1nc(N)cc(Nc2ccccc2F)n1 |  | 4.66 kMESF (inactive) |  |
| COC(=O)c1cccc(-c2cc(Nc3cc(C)[nH]n3)nc(NCc3ccccc3)n2)c1 |  | 4.28 kMESF (inactive) |  |
| O=[N+]([O-])c1c(NC2CCCCC2)nc(NCc2ccccc2)nc1N1CCOCC1 |  | 4.34 kMESF (inactive) |  |
| CNc1nc(N)cc(Oc2cccc(Cl)c2)n1 |  | 4.73 kMESF (inactive) |  |
| Cc1cc(Nc2cc(-c3ccccc3)nc(NCc3ccccc3)n2)n[nH]1 |  | 4.41 kMESF (inactive) |  |
| CNc1nc(N)cc(Nc2cccc(Cl)c2)n1 |  |  | EC50 [2]: 101 µM (inactive) |
| CNc1nc(N)c([N+](=O)[O-])c(Nc2ccccc2Br)n1 | 6.28 kMESF (inactive) |  |  |
| CNc1nc(N)c([N+](=O)[O-])c(Nc2cccc(Br)c2)n1 | 6.21 kMESF (inactive) |  |  |
| CNc1nc(NC)c([N+](=O)[O-])c(Nc2cccc(Cl)c2)n1 | 6.28 kMESF (inactive) |  |  |
| COc1ccccc1-c1cc(Nc2cc(C)[nH]n2)nc(NCc2ccccc2)n1 |  | 4.66 kMESF (inactive) |  |
